In ChEMBL document CHEMBL3351891, “Synthesis and structure-activity relationships of lapacho analogues. 2. Modification of the basic naphtho[2,3-b]furan-4,9-dione, redox activation, and suppression of human keratinocyte hyperproliferation by 8-hydroxynaphtho[2,3-b]thiophene-4,9-diones” (J Med Chem, 2014):

How the values were obtained:
HaCaT [1] = assay: Antihyperproliferative activity against human HaCaT cells assessed as LDH release at 2 umol/L after 4 hrs; assay type: functional
Outline: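 HaCaT keratinocytes exposed to test compound (2 μM) for 4 h at 37 °C; extracellular LDH in supernatant measured by UV method with pyruvate and NADH, reported as mU/mL. Vehicle control 0.2% DMSO in medium; Brij 35 with ultrasound as positive control; N = 3.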

HaCaT [2] = assay: Antihyperproliferative activity against human HaCaT cells assessed as inhibition of cell growth after 48 hrs by phase contrast microscopy; assay type: functional, cell-based
Outline: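 Immortalized human HaCaT keratinocytes incubated with compound for 48 h; growth determined by counting dispersed cells under phase contrast microscopy. Inhibition = (1 − test/control) × 100, test N = 3 vs control N = 6−8, Student's t test; IC50 by nonlinear regression.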

HaCaT [3] = assay: Induction of superoxide generation in human HaCaT cells assessed as mean fluorescence intensity at 5 umol/L for 18 hrs chronic treatment (reference value: 367.5 +/- 80.1 no unit); assay type: functional
HaCaT [4] = assay: Induction of superoxide generation in human HaCaT cells assessed as apoptotic cells at 5 umol/L for 18 hrs chronic treatment (reference value: 3 +/- 1%); assay type: functional
HaCaT [5] = assay: Induction of superoxide generation in human HaCaT cells assessed as mean fluorescence intensity at 5 umol/L for 18 hrs chronic treatment in presence of dicoumarol NQO-1 inhibitor (reference value: 407.6 +/- 68.7 no unit); assay type: functional
[6] = Induction of superoxide generation measured per U of enzyme in presence of NQO-1; assay type: physicochemical
Outline: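 Human recombinant NQO-1 with NADPH and compound ([…]); superoxide followed spectrophotometrically as SOD-inhibitable cytochrome c reduction, with catalase and DTPA added. Rate as μmol/L/min per U enzyme; mean ± SD, N ≥ 3.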

[7] = Induction of superoxide generation measured per 2 mU of enzyme in presence of cytochrome P450 oxidoreductase; assay type: physicochemical
Outline: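 Human recombinant NADPH–cytochrome P450 oxidoreductase with compound ([…]); spectrophotometric SOD-inhibitable reduction of succinoylated cytochrome c, with catalase and DTPA present. Rate given as μmol/L/min per 2 mU enzyme; mean ± SD, N ≥ 3.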

HaCaT [8] = assay: Induction of superoxide generation in human HaCaT cells assessed as mean fluorescence intensity at 50 umol/L for 30 mins acute treatment (reference value: 7.1 +/- 5.2 no unit); assay type: functional
HaCaT [9] = assay: Induction of superoxide generation in human HaCaT cells assessed as apoptotic cells at 5 umol/L for 18 hrs chronic treatment in presence of dicoumarol NQO-1 inhibitor (reference value: 4.3 +/- 2.6%); assay type: functional

Structure (SMILES)	IC50 (HaCaT [2]) [µM]	other results
O=C(c1cccnc1)c1cc2c(s1)C(=O)c1c(O)cccc1C2=O	0.3	Activity (HaCaT [1]): 154 mU/ml
COC(=O)Cc1ccc2c(c1O)C(=O)c1sccc1C2=O	2.8	–
COc1c2cc(C(=O)c3cccnc3)sc2c(OC)c2c(OC)cccc12	> 30	–
O=C(O)c1ccccc1Cc1ccc2c(c1O)C(=O)c1sccc1C2=O	25.7	–
O=C1c2ccsc2C(=O)c2c1ccc(Cc1ccco1)c2O	8.5	Activity (HaCaT [1]): 127 mU/ml
CC(=O)Nc1cccc2c1C(=O)c1sccc1C2=O	2.76	–
COc1ccc(COC(=O)c2cc3c(s2)C(=O)c2c(O)cccc2C3=O)cc1	11.9	–
O=C(c1ccccc1)c1cc2c(s1)C(=O)c1c(O)cccc1C2=O	0.8	Activity (HaCaT [1]): 419 mU/ml
O=C1c2ccccc2C(=O)c2scnc21	1.2	–
COC(=O)c1ccccc1Cc1ccc2c(c1O)C(=O)c1sccc1C2=O	19.1	–
CCc1noc(-c2cc3c(s2)C(=O)c2c(O)cccc2C3=O)n1	0.19	Flu intensity (HaCaT [3]): 802.2; Activity (HaCaT [4]): 77.6%; Flu intensity (HaCaT [5]): 747; Activity (HaCaT [1]): 150 mU/ml; Activity [6]: 0.7 µmol/L/min; Activity [7]: 1 µmol/L/min; Flu intensity (HaCaT [8]): 20.9; Activity (HaCaT [9]): 20.3%
CCC(=O)c1cc2c(s1)C(=O)c1c(O)cccc1C2=O	0.38	Activity (HaCaT [1]): 244 mU/ml
O=C1c2c(O)cccc2Cc2cccc(O)c21 [ANTHRALIN]	–	Activity (HaCaT [1]): 239 mU/ml
O=C1c2ccccc2C(=O)c2sccc21 [THIOPHENONAPHTHOQUINONE]	4.8	–
CC1=CC(=O)c2ccccc2C1=O [MENADIONE]	–	Flu intensity (HaCaT [3]): 431.9; Activity (HaCaT [4]): 4.8%; Flu intensity (HaCaT [5]): 457.2; Activity [6]: 1 µmol/L/min; Activity [7]: 2.1 µmol/L/min; Flu intensity (HaCaT [8]): 44; Activity (HaCaT [9]): 3.1%
CC(C)OC(=O)c1cc2c(s1)C(=O)c1c(O)cccc1C2=O	0.92	–
CC(=O)c1nc2c([nH]1)C(=O)c1ccccc1C2=O	> 30	–
CC(=O)c1cc2c(s1)C(=O)c1c(ccc(CO)c1O)C2=O	0.7	Activity (HaCaT [1]): 284 mU/ml
CCOC(=O)c1cc2c(s1)C(=O)c1c(O)cccc1C2=O	0.76	Activity (HaCaT [1]): 233 mU/ml
CC(=O)c1cc2c(s1)C(=O)c1c(Cl)cccc1C2=O	1.28	–
Cc1ccc2c(c1O)C(=O)c1sccc1C2=O	5.3	–
CC(=O)c1cc2c(s1)C(=O)c1ccccc1C2=O	0.44	–
CCN(CC)C(=O)c1cc2c(s1)C(=O)c1c(O)cccc1C2=O	0.36	Activity (HaCaT [1]): 330 mU/ml
O=C1c2ccsc2C(=O)c2c(O)cccc21	2.75	Flu intensity (HaCaT [3]): 610.6; Activity (HaCaT [4]): 4.9%; Flu intensity (HaCaT [5]): 717.7; Activity [6]: 0.3 µmol/L/min; Activity [7]: 1.8 µmol/L/min; Flu intensity (HaCaT [8]): 23.8; Activity (HaCaT [9]): 6.1%
COc1ccc(C(=O)c2cc3c(s2)C(=O)c2c(O)cccc2C3=O)c(O)c1	7.07	–

Structure (SMILES)	IC50 (HaCaT [2]) [µM]	other results
CCCCc1ccc2c(c1O)C(=O)c1sccc1C2=O	> 30	–
O=C(O)c1cc2c(s1)C(=O)c1c(O)cccc1C2=O	> 30	–
O=C1c2ccccc2C(=O)c2[nH]ccc21	> 30	–
O=C1c2cc(-c3nc(CCc4ccccc4)no3)sc2C(=O)c2c(O)cccc21	0.48	–
CCc1ccc2c(c1O)C(=O)c1sccc1C2=O	11.4	–
CCOC(=O)c1cc2c(s1)C(=O)c1c(OC)cccc1C2=O	2.87	–
N#Cc1ccc(Cc2ccc3c(c2O)C(=O)c2sccc2C3=O)cc1	14.2	–
CC(=O)c1cc2c(s1)C(=O)c1c(O)ccc(O)c1C2=O	0.5	–
CCOC(=O)Cc1ccc2c(c1O)C(=O)c1sccc1C2=O	2.1	–
O=C(c1cccs1)c1cc2c(s1)C(=O)c1c(O)cccc1C2=O	0.29	Activity (HaCaT [1]): 158 mU/ml
COc1cccc2c1C(=O)c1sc(C(C)=O)cc1C2=O	3.5	–
CCOC(=O)c1cc2c(OC)c3cccc(OC)c3c(OC)c2s1	> 30	–
COc1ccc(Cc2ccc3c(c2O)C(=O)c2sccc2C3=O)cc1	23.2	–
CCC(=O)c1cc2c(OC)c3cccc(OC)c3c(OC)c2s1	> 30	–
O=C(OCCc1ccccc1)c1cc2c(s1)C(=O)c1c(O)cccc1C2=O	> 30	–
O=C(c1ccc(Cl)cc1)c1cc2c(s1)C(=O)c1c(O)cccc1C2=O	5.64	–
CC(=O)c1cc2c(s1)C(=O)c1c(O)cccc1C2=O	0.4	Flu intensity (HaCaT [3]): 921.4; Activity (HaCaT [4]): 23%; Flu intensity (HaCaT [5]): 813; Activity [6]: 0.6 µmol/L/min; Activity [7]: 1.1 µmol/L/min; Flu intensity (HaCaT [8]): 23.7; Activity (HaCaT [9]): 7.3%
O=C(Cc1ccccc1)c1cc2c(s1)C(=O)c1c(O)cccc1C2=O	4.42	–
O=C1c2ccccc2C(=O)c2ocnc21	0.9	–
CC(=O)c1nc2c(n1C)C(=O)c1ccccc1C2=O	> 30	–
O=Cc1cc2c(s1)C(=O)c1c(O)cccc1C2=O	1	–
O=C1c2ccsc2C(=O)c2c1ccc(CO)c2O	1.2	Activity (HaCaT [1]): 214 mU/ml
COc1cccc2c1C(=O)c1sc(C(=O)c3cccnc3)cc1C2=O	5.7	–
COC(=O)c1ccc(Cc2ccc3c(c2O)C(=O)c2sccc2C3=O)cc1	> 30	–
O=C1c2sccc2Cc2cccc(O)c21	2.5	–

Structure (SMILES)	IC50 (HaCaT [2]) [µM]	other results
CCc1noc(-c2cc3c(OC)c4cccc(OC)c4c(OC)c3s2)n1	> 30	–
CCC(=O)c1cc2c(s1)C(=O)c1c(OC)cccc1C2=O	3.5	–
O=C(COc1ccccc1)c1cc2c(s1)C(=O)c1c(O)cccc1C2=O	11.2	–
COc1cccc2c1C(=O)c1sccc1C2=O	13.5	–
O=C1c2ccccc2C(=O)c2[nH]cnc21	> 30	–
COc1c2ccsc2c(OC)c2c(OC)cccc12	> 30	–
Nc1cccc2c1C(=O)c1sccc1C2=O	> 30	–
O=C1c2ccccc2C(=O)c2[se]ccc21	6.12	–
O=C1c2ccsc2C(=O)c2c(O)ccc(O)c21	2.7	–
CC1(C)CCC2=C(O1)c1ccccc1C(=O)C2=O [LAPACHONE]	–	Activity (HaCaT [1]): 268 mU/ml
O=C1c2ccsc2C(=O)c2c(Cl)cccc21	3.77	–
CCCOC(=O)Cc1ccc2c(c1O)C(=O)c1sccc1C2=O	4.5	–
O=C(Cc1ccc2c(c1O)C(=O)c1sccc1C2=O)OCc1ccccc1	> 30	–
COc1ccc(C(=O)c2cc3c(s2)C(=O)c2c(O)cccc2C3=O)cc1	4.72	–
O=C1c2ccsc2C(=O)c2c1ccc(Cc1ccccc1)c2O	10.1	Activity (HaCaT [1]): 107 mU/ml
COc1ccc(Cc2ccc3c(c2O)C(=O)c2sccc2C3=O)cc1OC	> 30	–
CC(C)C(=O)c1cc2c(s1)C(=O)c1c(O)cccc1C2=O	0.45	–
Cn1cnc2c1C(=O)c1ccccc1C2=O	> 30	–
O=C(O)c1ccc(Cc2ccc3c(c2O)C(=O)c2sccc2C3=O)cc1	> 30	–
Cc1ccc(Cc2ccc3c(c2O)C(=O)c2sccc2C3=O)cc1	13.8	–
O=C(CCc1ccccc1)c1cc2c(s1)C(=O)c1c(O)cccc1C2=O	> 30	–
O=C1c2ccsc2C(=O)c2c1ccc(Cc1ccc(C(F)(F)F)cc1)c2O	16.7	–
CCc1noc(-c2cc3c(s2)C(=O)c2c(OC)cccc2C3=O)n1	3.52	–
O=C(O)Cc1ccc2c(c1O)C(=O)c1sccc1C2=O	21.5	–
